Measured values from publication PMC7825275 (Cancer chemotherapy and pharmacology, 2019).

Test system: patients with advanced solid tumors
Test: Toxicity by grade
Type: in vivo, human
Details: first cycle including veliparib with carboplatin and paclitaxel, n=73
Method in brief: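 Adverse events were tabulated descriptively as maximum grade in three groups: the chemotherapy-only lead-in cycle, the first veliparib-containing cycle, and all cycles. CBC and serum chemistry including liver function tests were drawn weekly during cycles 1–2, then at the start of every cycle. Veliparib was oral, twice daily on days 1–7; carboplatin/paclitaxel were IV every 21 days.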

C[C@]1(c2nc3c(C(N)=O)cccc3[nH]2)CCCN1 [veliparib]
Fever, Grade 4: 0 number of patients (%)
Flu like symptoms, Any Grade: 1 (1) number of patients (%)
Flu like symptoms, Grade 1: 1 (1) number of patients (%)
Flu like symptoms, Grade 2: 0 number of patients (%)
Flu like symptoms, Grade 3: 0 number of patients (%)
Flu like symptoms, Grade 4: 0 number of patients (%)
Flushing, Any Grade: 2 (3) number of patients (%)
Flushing, Grade 1: 2 (3) number of patients (%)
Flushing, Grade 2: 0 number of patients (%)
Flushing, Grade 3: 0 number of patients (%)
Flushing, Grade 4: 0 number of patients (%)
Headache, Any Grade: 3 (4) number of patients (%)
Headache, Grade 1: 3 (4) number of patients (%)
Headache, Grade 2: 0 number of patients (%)
Headache, Grade 3: 0 number of patients (%)
Headache, Grade 4: 0 number of patients (%)
Hiccups, Any Grade: 1 (1) number of patients (%)
Hiccups, Grade 1: 1 (1) number of patients (%)
Hiccups, Grade 2: 0 number of patients (%)
Hiccups, Grade 3: 0 number of patients (%)
Hiccups, Grade 4: 0 number of patients (%)
Hypoalbuminemia, Any Grade: 3 (4) number of patients (%)
Hypoalbuminemia, Grade 1: 1 (1) number of patients (%)
Hypoalbuminemia, Grade 2: 2 (3) number of patients (%)
Hypoalbuminemia, Grade 3: 0 number of patients (%)
Hypoalbuminemia, Grade 4: 0 number of patients (%)
Hypocalcemia, Any Grade: 2 (3) number of patients (%)
Hypocalcemia, Grade 1: 0 number of patients (%)
Hypocalcemia, Grade 2: 1 (1) number of patients (%)
Hypocalcemia, Grade 3: 1 (1) number of patients (%)
Hypocalcemia, Grade 4: 0 number of patients (%)
Hypomagnesemia, Any Grade: 1 (1) number of patients (%)
Hypomagnesemia, Grade 1: 0 number of patients (%)
Hypomagnesemia, Grade 2: 1 (1) number of patients (%)
Hypomagnesemia, Grade 3: 0 number of patients (%)
Hypomagnesemia, Grade 4: 0 number of patients (%)
Hyponatremia, Any Grade: 5 (7) number of patients (%)
Hyponatremia, Grade 1: 3 (4) number of patients (%)
Hyponatremia, Grade 2: 0 number of patients (%)
Hyponatremia, Grade 3: 1 (1) number of patients (%)
Hyponatremia, Grade 4: 1 (1) number of patients (%)
Hypophosphatemia, Any Grade: 1 (1) number of patients (%)
Hypophosphatemia, Grade 1: 0 number of patients (%)
Hypophosphatemia, Grade 2: 0 number of patients (%)
Hypophosphatemia, Grade 3: 1 (1) number of patients (%)
Hypophosphatemia, Grade 4: 0 number of patients (%)
Insomnia, Any Grade: 1 (1) number of patients (%)
Insomnia, Grade 1: 1 (1) number of patients (%)
Insomnia, Grade 2: 0 number of patients (%)
Insomnia, Grade 3: 0 number of patients (%)
Insomnia, Grade 4: 0 number of patients (%)
Lymphocyte count decreased, Any Grade: 14 (19) number of patients (%)
Lymphocyte count decreased, Grade 1: 2 (3) number of patients (%)
Lymphocyte count decreased, Grade 2: 8 (11) number of patients (%)
Lymphocyte count decreased, Grade 3: 3 (4) number of patients (%)
Lymphocyte count decreased, Grade 4: 1 (1) number of patients (%)
Mucositis oropharyngeal, Any Grade: 3 (4) number of patients (%)
Mucositis oropharyngeal, Grade 1: 3 (4) number of patients (%)
Mucositis oropharyngeal, Grade 2: 0 number of patients (%)
Mucositis oropharyngeal, Grade 3: 0 number of patients (%)
Mucositis oropharyngeal, Grade 4: 0 number of patients (%)
Muscle weakness, Grade 1: 1(1) number of patients (%)
Muscle weakness, Grade 2: 1 (1) number of patients (%)
Muscle weakness, Grade 3: 0 number of patients (%)
Muscle weakness, Grade 4: 0 number of patients (%)
Myalgia, Any Grade: 8 (11) number of patients (%)
Myalgia, Grade 1: 6 (8) number of patients (%)
Myalgia, Grade 2: 2 (3) number of patients (%)
Myalgia, Grade 3: 0 number of patients (%)
Myalgia, Grade 4: 0 number of patients (%)
Nausea, Any Grade: 28 (38) number of patients (%)
Nausea, Grade 1: 22 (30) number of patients (%)
Nausea, Grade 2: 5 (7) number of patients (%)
Nausea, Grade 3: 1 (1) number of patients (%)
Nausea, Grade 4: 0 number of patients (%)
Neutrophil count decreased, Any Grade: 42 (57) number of patients (%)
Neutrophil count decreased, Grade 1: 1 (1) number of patients (%)
Neutrophil count decreased, Grade 2: 4 (5) number of patients (%)
Neutrophil count decreased, Grade 3: 14 (19) number of patients (%)
